STAT3 blocker: inhibitors of IL-6 induced STAT3 signaling; U3A cells, IL-6 STAT3-luciferase reporter, luminescence; host cell line lacks STAT1; inhibition, % at 5.5 µM; 190,000 compounds, 0.89% hits;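 active = inhibition above the mean inhibition across all screened compounds plus 3 SD, cut at about 44% in these data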;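 also: 0% = DMSO only wells and 100% = 100 µM nifuroxazide control wells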
STAT1 activator: increases IFN-gamma driven STAT1 reporter signal | 200,000 compounds, 2.6% hits | activation (% of control), % at 5.5 µM | NIH 3T3 STAT1-luciferase reporter, luminescence; 100% = IFN-gamma alone, no compound | AID 932;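 active = activation above the screen-wide mean activation plus 3 SD, cut at about 130% in these data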;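 also: raw ratio to IFN-gamma control signal so 100% means no change and 0% no light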
STAT3 activator: activators of IL-6 induced STAT3 signaling; 190,000 compounds, 0.91% hits; activation (% of control), % at 5.6 µM; AID 871; U3A cells, IL-6 STAT3-luciferase reporter, luminescence; 100% = signal with IL-6 EC80 alone;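 active = activation above the screen-wide mean of compound activation plus 3 SD, cut at about 130% in these data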;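 also: 0% = background luminescence of wells with medium and substrate only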
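Detection: reporter luminescence signal / Assay system: STAT1-lacking human U3A cells, STAT3 luciferase reporter / Incubation: compound pre-incubation 1 h before IL-6, then 6 h stimulation at 37 °C / Control set: IL-6-only high control / Read-out: % activation relative to IL-6 control / Probe or stimulus: Interleukin-6, 33 ng/mL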
APP 5'UTR act: APP 5'UTR luciferase reporter activation. SH-SY5Y APP 5'UTR luciferase reporter, luminescence; zero percent = DMSO vehicle wells. activation, % at 2 µM. 190,000 compounds, 1% hits;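 active = activation above a set limit, based on mean plus 3 SD of controls, cut at about 140% in these data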
STAT1 blocker: reduces IFN-gamma driven STAT1 reporter signal | NIH 3T3 STAT1-luciferase reporter, luminescence | inhibition, % at 5.5 µM | 200,000 compounds, 0.35% hits | AID 920;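 active = inhibition above a set limit, the mean inhibition across all tested compounds plus 3 SD, cut at about 34% in these data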;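 also: 0% = IFN-gamma with DMSO and 100% = IFN-gamma with 300 µM nifuroxazide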
NF-kB neuron act: compounds increasing NF-kB expression in human neuronal cells; AID 1239; NF-kB reporter expression; hits give high values; 190,000 compounds, 1.6% hits; fold change at 12.5 µM; in the data active = fold change above about 3.3
STAT1 act conf: STAT1 activation, confirmation assay; activation (% of control), % at 5.7 µM; AID 1262; 1,200 compounds, 97% hits; NIH 3T3 STAT1-luciferase reporter, IFN-gamma potentiation, luminescence; 100% = IFN-gamma EC80 alone, no compound; shares compounds with STAT1 activator;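 active = activation above a set limit carried over from the earlier primary STAT1 screen, cut at about 140% in these data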;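 also: simple ratio to median IFN-gamma plus DMSO wells so 0% means no light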
NFkB act: NF-kappaB activation in STAT1 activator counter-screen. 1,200 compounds, 43% hits. HEK293T NF-kB luciferase reporter, TNF-alpha stimulated, luminescence; 100% = TNF-alpha with vehicle only. shares compounds with STAT1 activator. activation (% of control), % at 5.7 µM;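 active = activation above the mean of solvent-only control wells plus 3 SD, set per campaign, cut at about 130% in these data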;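 also: TNF-alpha given at a submaximal dose yielding about 80% of full reporter signal; values are well signal over median control so 100% means no change and 0% no light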
STAT3 act 2: counter-screen for STAT1 activators: human STAT3 activation; shares compounds with STAT1 activator; U3A cells STAT3-luciferase reporter, IL-6, luminescence; cells lack STAT1; 100 = IL-6 alone, no compound effect; activation (% of control), % at 5.7 µM; 1,200 compounds, 46% hits; AID 1316;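 active = activation above the solvent-only control well mean plus 3 SD, set per plate batch, cut at about 110% in these data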;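 also: 0% = no luminescence and 100% = median IL-6 plus DMSO wells; higher means more STAT3 reporter activation so hits are non-selective activators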
Starred values were filed as active, the others as inactive. Shown are actives, neighbours in structure and some others; about 4.9% of the full set was active somewhere.

What do the screens show for `Cc1ccc(CNC(=O)c2nn(C)c(C)c2[N+](=O)[O-])cc1`?
STAT3 blocker: 10; STAT1 activator: 100; STAT3 activator: 93; APP 5'UTR act: 4; STAT1 blocker: -1; NF-kB neuron act: 1.1

How did CC(=O)N1CCN(c2ccc(Nc3ncnc4c3oc3ccccc34)cc2)CC1 do in these assays?
STAT3 blocker: 41; STAT1 activator: 97; STAT3 activator: 71; STAT1 blocker: 3; NF-kB neuron act: 0.45

How did Cc1cc(C(=O)CN2C(=O)NC3(CCCCC3)C2=O)c(C)n1Cc1ccco1 do in these assays?
STAT3 blocker: -19; STAT1 activator: 158*; STAT3 activator: 120; APP 5'UTR act: 122; STAT1 blocker: -68; NF-kB neuron act: 1.2; STAT1 act conf: 180*; NFkB act: 137*; STAT3 act 2: 134*

What do the screens show for `Cc1nc2ccc(Cl)cc2nc(C)/c1=N\O`?
STAT3 blocker: 4; STAT1 activator: 152*; STAT3 activator: 100; APP 5'UTR act: 158*; STAT1 blocker: -57; NF-kB neuron act: 2.3; STAT1 act conf: 144*; NFkB act: 126; STAT3 act 2: 120*

What do the screens show for `Cc1ccc(NC(=S)c2ccc(N(C)C)cc2)cc1`?
STAT3 blocker: 34; STAT1 activator: 170*; STAT3 activator: 73; APP 5'UTR act: 150*; STAT1 blocker: -77; NF-kB neuron act: 3.5*; STAT1 act conf: 201*; NFkB act: 129; STAT3 act 2: 102

What do the screens show for `Cc1ccc(C(=O)N2CCN(S(C)(=O)=O)C2)cc1`?
STAT3 blocker: 3; STAT1 activator: 98; STAT3 activator: 105; APP 5'UTR act: -4; STAT1 blocker: 3; NF-kB neuron act: 1.1

How did Cc1ccc2nc(/C=C/c3cccc(F)c3)ccc2c1 do in these assays?
STAT3 blocker: 6; STAT1 activator: 194*; STAT3 activator: 99; APP 5'UTR act: 214*; STAT1 blocker: -107; NF-kB neuron act: 7.4*; STAT1 act conf: 259*; NFkB act: 150*; STAT3 act 2: 116*

Results for CSc1ncc(-c2ccccc2)cn1 ?
STAT3 blocker: 8; STAT1 activator: 121; STAT3 activator: 94; APP 5'UTR act: 0; STAT1 blocker: -21; NF-kB neuron act: 1.4

What do the screens show for `Cn1c(C(=O)Nc2ccc3c(c2)OCO3)cc2sccc21`?
STAT3 blocker: -26; STAT1 activator: 193*; STAT3 activator: 126; APP 5'UTR act: 153*; STAT1 blocker: -102; NF-kB neuron act: 8.9*; STAT1 act conf: 210*; NFkB act: 147*; STAT3 act 2: 142*

How did Cc1cccc(NC(=O)Nc2ccc(C#N)cc2)n1 do in these assays?
STAT3 blocker: 26; STAT1 activator: 208*; STAT3 activator: 78; APP 5'UTR act: 16; STAT1 blocker: -122; NF-kB neuron act: 1.2; STAT1 act conf: 141*; NFkB act: 136*; STAT3 act 2: 125*

How did Cc1ccnc(NC(=S)NC(=O)c2cccs2)c1 do in these assays?
STAT3 blocker: -15; STAT1 activator: 237*; STAT3 activator: 116; APP 5'UTR act: 130; STAT1 blocker: -152; NF-kB neuron act: 3.7*; STAT1 act conf: 263*; NFkB act: 166*; STAT3 act 2: 132*

How did Cc1ccc(/C(N)=N/OC(=O)c2ccc(F)cc2)cc1 do in these assays?
STAT3 blocker: 14; STAT1 activator: 153*; STAT3 activator: 95; APP 5'UTR act: 46; STAT1 blocker: -65; NF-kB neuron act: 7.9*; STAT1 act conf: 173*; NFkB act: 135*; STAT3 act 2: 106

How did c1ccc(COc2ccc(OCCN3CCCCC3)cc2)cc1 do in these assays?
STAT3 blocker: 6; STAT1 activator: 109; STAT3 activator: 102; APP 5'UTR act: 9; STAT1 blocker: -10; NF-kB neuron act: 1.4

What do the screens show for `COC(=O)c1c(C)nc(C)c(C(=O)OC)c1-c1ccc(OC)c(OC)c1`?
STAT3 blocker: 12; STAT1 activator: 107; STAT3 activator: 95; APP 5'UTR act: -10; STAT1 blocker: -8; NF-kB neuron act: 1.1

What do the screens show for `CCCC(=O)Nc1nc(-c2ccc3c(c2)OCCO3)cs1`?
STAT3 blocker: 8; STAT1 activator: 158*; STAT3 activator: 98; APP 5'UTR act: 141*; STAT1 blocker: -65; NF-kB neuron act: 4.5*; STAT1 act conf: 181*; NFkB act: 143*; STAT3 act 2: 104

How did Cc1oc(-c2ccc(-c3ccccc3)cc2)nc1CN(C)C1CCOC1 (stereo not drawn) do in these assays?
STAT3 blocker: -4; STAT1 activator: 165*; STAT3 activator: 108; APP 5'UTR act: 79; STAT1 blocker: -75; NF-kB neuron act: 2.3; STAT1 act conf: 192*; NFkB act: 144*; STAT3 act 2: 117*

Results for COc1ccc(/C=N/NC(=O)COc2cc(C)cc(C)c2)cc1COC(C)=O ?
STAT3 blocker: -6; STAT1 activator: 93; STAT3 activator: 106; APP 5'UTR act: -17; STAT1 blocker: 7; NF-kB neuron act: 1.2

Results for CCN1C/C(=C/c2ccc(OC)c(O)c2)C(=O)/C(=C/c2ccc(OC)c(O)c2)C1 ?
STAT3 blocker: 4; STAT1 activator: 335*; STAT3 activator: 100; APP 5'UTR act: -88; STAT1 blocker: -254; NF-kB neuron act: 0.24; STAT1 act conf: 109; NFkB act: 138*; STAT3 act 2: 97

What do the screens show for `Nc1c(C(O)(C(F)(F)F)C(F)(F)F)cc(C(O)(C(F)(F)F)C(F)(F)F)c2ccccc12`?
STAT3 blocker: 9; STAT1 activator: 97; STAT3 activator: 95; APP 5'UTR act: 10; STAT1 blocker: 4; NF-kB neuron act: 1.8

How did CCN(CC)CCOC(=O)c1ccc(NC(=O)c2cn(-c3ccccc3)nc2-c2cccs2)cc1 do in these assays?
STAT3 blocker: 10; STAT1 activator: 155*; STAT3 activator: 93; APP 5'UTR act: 27; STAT1 blocker: -61; NF-kB neuron act: 1.4; STAT1 act conf: 125; NFkB act: 120; STAT3 act 2: 95

Results for O=C(C1CC(c2ccc(F)cc2)=NO1)N1CCN(c2ccccc2)CC1 (stereo not drawn) ?
STAT3 blocker: 5; STAT1 activator: 102; STAT3 activator: 100; APP 5'UTR act: 0; STAT1 blocker: -2; NF-kB neuron act: 1.1

Compound activity (PubChem)
